Five compounds from ChEMBL document CHEMBL1129660, “Studies on 6-aminoquinolones: synthesis and antibacterial evaluation of 6-amino-8-methylquinolones” (J Med Chem, 1996) can be followed below.

What all share (assay type): functional
One assay has as its system Klebsiella pneumoniae. Description: Antibacterial activity tested against Klebsiella pneumoniae (Klebsiella pneumoniae) ATCC 10031. An outline of the steps:
(§1)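 MICs (µg/mL) determined by conventional agar dilution against a panel of eight Gram-negative and five Gram-positive reference strains.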

Another assay relates to Shigella. In words: Antibacterial activity tested against Shigella enteritidis. An outline of the steps: as §1
In assay [1] the test system is Staphylococcus epidermidis. In words: Antibacterial activity tested against Staphylococcus epidermidis HCF Berset C. An outline of the steps: as §1
The test system of assay [2] is Enterococcus faecalis. Description: Antibacterial activity tested against Streptococcus faecalis LEP Br. Put shortly:
as §1

The test system of the next assay is Providencia stuartii. In words: Antibacterial activity tested against Providencia stuartii CNUR 5. An outline of the steps: as §1
Assay [3] relates to Escherichia coli. In words: Inhibitory activity against gyrase supercoiling activity from Escherichia coli. Put shortly: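 Inhibition of DNA gyrase supercoiling activity, by a previously described protocol with slight modifications. IC50 derived by densitometric quantification of the supercoiled DNA peak in an agarose gel.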
Assay [4] deals with Staphylococcus aureus. In words: Antibacterial activity against Staphylococcus aureus MPR 5. An outline of the steps:
as §1

Assay [5] relates to Staphylococcus epidermidis. Description: Antibacterial activity tested against Staphylococcus epidermidis CPHL A2. Put shortly:
as §1

A short description of assay [6]: Geometric mean of antibacterial activity (Gram -ve bacteria) of the compound. Put shortly: (§2)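 Geometric means calculated from agar-dilution MICs (µg/mL), taken separately across the five Gram-positive and the eight Gram-negative panel strains.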
The test system of the next assay is Pseudomonas aeruginosa. In words: Antibacterial activity tested against P. ae (Pseudomonas aeruginosa) ATCC 9027. Put shortly: as §1
The next assay deals with Proteus vulgaris. Description: Antibacterial activity tested against Proteus vulgaris CNUR 5. An outline of the steps: as §1
A further assay concerns Bacteria. Description: Geometric mean of antibacterial activity (Gram +ve bacteria) of the compound. An outline of the steps: as §2
In assay [7] the test system is Staphylococcus aureus. Description: Antibacterial activity against Staphylococcus aureus ATCC 6538. An outline of the steps: as §1
The subject of the next assay is Enterobacter cloacae. Description: Antibacterial activity tested against Enterobacter cloacae OMNFI 174.
The test system of assay [8] is Escherichia coli. Description: Antibacterial activity tested against Escherichia coli ISF 432. An outline of the steps: as §1
The test system of assay [9] is Escherichia coli. Description: Antibacterial activity tested against Escherichia coli ATCC 8739. Put shortly: as §1
In assay [10] the test system is Staphylococcus aureus. Description: Antibacterial activity tested against Staphylococcus aureus; Range is 0.06-0.13 ug/mL.
In another assay the test system is Streptococcus pneumoniae. In words: Antibacterial activity tested against Streptococcus pneumoniae; Range is 1-2 ug/mL.
Assay [11] relates to Staphylococcus aureus. In words: Antibacterial activity tested against Staphylococcus aureus Methicillin-and Ciprofloxacin resistants; Range is 4-8 ug/mL.
In assay [12] the test system is Enterococcus faecium. Description: Antibacterial activity tested against Enterococcus faecium; Range is 0.5-2 ug/mL.
Assay [13] deals with Enterococcus faecalis. Description: Antibacterial activity tested against Enterococcus faecalis; Range is 0.25-0.5 ug/mL.
Assay [14] concerns Enterococcus faecalis. In words: Antibacterial activity tested against Enterococcus faecalis.
Assay [15] relates to Staphylococcus aureus. Description: Antibacterial activity tested against Staphylococcus aureus Methicillin-and Ciprofloxacin resistants; Range is 2-8 ug/mL.
Assay [16] concerns Enterococcus faecium. Description: Antibacterial activity tested against Enterococcus faecium.

Converted amounts (≈) assume the structure as drawn.

Regarding `Cc1c(N2CCN(C)CC2)c(N)cc2c(=O)c(C(=O)O)cn(C3CC3)c12`, the MIC against Klebsiella pneumoniae turned out to be 0.03 µg/mL (≈ 0.0842 µM); against Shigella, 0.06 µg/mL (≈ 0.168 µM); in assay [1], 1 µg/mL (≈ 2.81 µM); in the assay on Enterococcus faecalis [2], 4 µg/mL (≈ 11.2 µM); with Providencia stuartii it was 2 µg/mL (≈ 5.61 µM); in the assay on Staphylococcus aureus [4], 0.5 µg/mL (≈ 1.4 µM). In addition, the MIC in assay [5] was found to be 1 µg/mL (≈ 2.81 µM); against Pseudomonas aeruginosa, 2 µg/mL (≈ 5.61 µM); against Proteus vulgaris, 4 µg/mL (≈ 11.2 µM); in the assay on Staphylococcus aureus [7], 0.5 µg/mL (≈ 1.4 µM); against Enterobacter cloacae it was 0.125 µg/mL (≈ 0.351 µM); against Escherichia coli [8] it was 0.03 µg/mL (≈ 0.0842 µM). In the assay on Escherichia coli [9], the MIC worked out at 0.03 µg/mL (≈ 0.0842 µM). The compound also registered an IC50 in the assay with Escherichia coli [3] of 3.78 µg/mL (≈ 10.6 µM). In addition, the Geometric mean in [6] amounted to 0.205; in the assay with Bacteria, 1.

As for `Cc1c(N2CCN(C)CC2)c([N+](=O)[O-])cc2c(=O)c(C(=O)O)cn(C3CC3)c12`, the MIC was 16 µg/mL (≈ 41.4 µM) against Klebsiella pneumoniae; 1 µg/mL (≈ 2.59 µM) against Shigella; 4 µg/mL (≈ 10.4 µM) in [1]; 16 µg/mL (≈ 41.4 µM) against Enterococcus faecalis [2]; 32 µg/mL (≈ 82.8 µM) against Providencia stuartii; 4 µg/mL (≈ 10.4 µM) against Staphylococcus aureus [4]. For the same compound, the MIC in assay [5] is 2 µg/mL (≈ 5.18 µM); against Pseudomonas aeruginosa, 64 µg/mL (≈ 166 µM); in the assay with Proteus vulgaris, 64 µg/mL (≈ 166 µM); in the assay with Staphylococcus aureus [7], 4 µg/mL (≈ 10.4 µM); with Enterobacter cloacae it was 8 µg/mL (≈ 20.7 µM); in the assay with Escherichia coli [8], 4 µg/mL (≈ 10.4 µM). Besides, the lowest concentration to inhibit growth in the assay on Escherichia coli [9] (MIC) was 16 µg/mL (≈ 41.4 µM). The Geometric mean in assay [6] is 13.454; in the assay with Bacteria, 4.595.

Regarding `CNc1cc2c(=O)c(C(=O)O)cn(C3CC3)c2c(C)c1N1CCC(C)CC1`, the minimum inhibitory concentration (MIC) against Klebsiella pneumoniae came out at 0.5 µg/mL (≈ 1.35 µM); against Shigella, 64 µg/mL (≈ 173 µM); in assay [1] it was 4 µg/mL (≈ 10.8 µM); in the assay with Enterococcus faecalis [2] it was 32 µg/mL (≈ 86.6 µM); in the assay on Providencia stuartii, 16 µg/mL (≈ 43.3 µM); with Staphylococcus aureus [4] it was 1 µg/mL (≈ 2.71 µM). The MIC was 2 µg/mL (≈ 5.41 µM) in assay [5]; over 128 µg/mL with Pseudomonas aeruginosa; over 128 µg/mL against Proteus vulgaris; 1 µg/mL (≈ 2.71 µM) with Staphylococcus aureus [7]; 64 µg/mL (≈ 173 µM) in the assay on Enterobacter cloacae; 0.5 µg/mL (≈ 1.35 µM) in the assay on Escherichia coli [8]. Besides, the MIC in the assay on Escherichia coli [9] was determined as 1 µg/mL (≈ 2.71 µM). Besides, the results for the Geometric mean (in [6]; with Bacteria) were 11.313 and 3.031, respectively.

`Cc1c(N2CCOCC2)c(N)cc2c(=O)c(C(=O)O)cn(C3CC3)c12`: the MIC stood at 0.03 µg/mL (≈ 0.0874 µM) with Klebsiella pneumoniae; 0.125 µg/mL (≈ 0.364 µM) with Shigella; 0.125 µg/mL (≈ 0.364 µM) in [1]; 0.06 µg/mL (≈ 0.175 µM) in the assay on Staphylococcus aureus [10]; 1 µg/mL (≈ 2.91 µM) in the assay with Enterococcus faecalis [2]; 0.5 µg/mL (≈ 1.46 µM) against Providencia stuartii. Moreover, the MIC in the assay with Streptococcus pneumoniae was determined as 1 µg/mL (≈ 2.91 µM); in the assay with Staphylococcus aureus [4], 0.125 µg/mL (≈ 0.364 µM); in assay [5], 0.25 µg/mL (≈ 0.728 µM); against Pseudomonas aeruginosa it was 1 µg/mL (≈ 2.91 µM); with Staphylococcus aureus [11], 4 µg/mL (≈ 11.6 µM); with Proteus vulgaris, 8 µg/mL (≈ 23.3 µM). For the same compound, the MIC is 0.125 µg/mL (≈ 0.364 µM) against Staphylococcus aureus [7]; 0.125 µg/mL (≈ 0.364 µM) against Enterobacter cloacae; 0.03 µg/mL (≈ 0.0874 µM) in the assay on Escherichia coli [8]; 0.5 µg/mL (≈ 1.46 µM) against Enterococcus faecium [12]; 0.25 µg/mL (≈ 0.728 µM) with Enterococcus faecalis [13]; 0.03 µg/mL (≈ 0.0874 µM) against Escherichia coli [9]. This compound had an IC50 in the assay on Escherichia coli [3] of 5.64 µg/mL (≈ 16.4 µM). Moreover, the figures for the Geometric mean (in [6]; in the assay on Bacteria) were 0.189 and 0.218, respectively.

For `Cc1c(N2CCSCC2)c(N)cc2c(=O)c(C(=O)O)cn(C3CC3)c12`, the MIC in the assay with Klebsiella pneumoniae worked out at 0.02 µg/mL (≈ 0.0556 µM); in the assay on Shigella, 0.125 µg/mL (≈ 0.348 µM); in assay [1] it was 0.125 µg/mL (≈ 0.348 µM); against Staphylococcus aureus [10], 0.06 µg/mL (≈ 0.167 µM); against Enterococcus faecalis [2], 0.5 µg/mL (≈ 1.39 µM); in the assay with Providencia stuartii it was 2 µg/mL (≈ 5.56 µM). The MIC against Enterococcus faecalis [14] is 0.5 µg/mL (≈ 1.39 µM); with Staphylococcus aureus [15] it was 2 µg/mL (≈ 5.56 µM); in the assay on Streptococcus pneumoniae, 1 µg/mL (≈ 2.78 µM); with Staphylococcus aureus [4], 0.06 µg/mL (≈ 0.167 µM); in assay [5], 0.125 µg/mL (≈ 0.348 µM); in the assay with Pseudomonas aeruginosa, 1 µg/mL (≈ 2.78 µM). Also, the MIC was found to be 2 µg/mL (≈ 5.56 µM) against Enterococcus faecium [16]; 32 µg/mL (≈ 89 µM) against Proteus vulgaris; 0.06 µg/mL (≈ 0.167 µM) in the assay on Staphylococcus aureus [7]; 0.25 µg/mL (≈ 0.696 µM) in the assay with Enterobacter cloacae; 0.03 µg/mL (≈ 0.0835 µM) with Escherichia coli [8]; 0.25 µg/mL (≈ 0.696 µM) in the assay on Escherichia coli [9]. In the assay on Escherichia coli [3], this compound returned an IC50 of 1.42 µg/mL (≈ 3.95 µM). Moreover, the Geometric mean in assay [6] is 0.362; with Bacteria, 0.123.
